Source: ChEMBL document CHEMBL1150379, “Synthesis and antiproliferative activity of imidazole and imidazoline analogs for melanoma” (Bioorg Med Chem Lett, 2008)
pIC50: −log10 of the molar value.

Columns and labels:
[1] = Antiproliferative activity against mouse B16-F1 cells after 48 hrs by SRB assay; assay type: functional, cell-based; conditions: B16-F1, 48 h
Procedure, shortened: (§1)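 Cells seeded in round-bottom 96-well plates and exposed to a wide range of concentrations for 48 h. Fixed with 10% trichloroacetic acid, washed five times with water, air-dried overnight, then stained with sulforhodamine B. Total protein read at 560 nm. IC50 is the concentration inhibiting growth by 50% relative to DMSO-treated controls, obtained by nonlinear regression.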

A-375 = assay: Antiproliferative activity against human A375 cells after 48 hrs by SRB assay; assay type: functional, cell-based; conditions: A-375, 48 h; procedure, shortened: as §1
[2] = Antiproliferative activity against fibroblast cells after 48 hrs by SRB assay; assay type: cell-based; procedure, shortened: as §1

Row | pIC50 (A-375) | Compound | pIC50 [1] | pIC50 [2]
1 | 5.15 | CCCCCCCCCCCCCCNC(=O)[C@@H]1CNC(c2ccccc2)=N1 | 5.14 | 4.76
2 | 4.79 | CCCCCCCCC/C=C/CCCCCCCNC(=O)c1c[nH]c(-c2ccccc2)n1 | 4.50 | 4.62
3 | < 4.70 | COc1cc(C2=N[C@H](C(=O)N(C)OC)CN2)cc(OC)c1OC | < 4.70 | < 4.70
4 | < 4.52 | CCCCCCCCCCCCNC(=O)c1c[nH]c(-c2ccccc2)n1 | 4.52 | –
5 | 5.39 | CCCCCCCCCCCCCCCCNC(=O)[C@@H]1CNC(c2cc(OC)c(OC)c(OC)c2)=N1 | 5.42 | 4.88
6 | < 4.52 | O=C(Nc1ccc(Br)cc1)c1c[nH]c(-c2ccccc2)n1 | < 4.52 | –
7 | 4.98 | CCCCCCCCCCCCCCCCNC(=O)[C@@H]1CNC(c2ccccc2)=N1 | 5.24 | 4.22
8 | 4.86 | CCCCCCCCCCCCCCCCNC(=O)[C@H]1CC[C@@H](c2ccccc2)N1 | 4.94 | 4.33
9 | 5.09 | CCCCCCCCCCCCCCCCNC(=O)[C@@H]1CSC(Cc2ccccc2)N1 (stereo partly specified) | 5.19 | 4.82
10 | 4.27 | CCCCCCCCCCCCCCCCCCNC(=O)[C@@H]1CNC(c2ccccc2)=N1 | 4.30 | 3.95
11 | 5.08 | CCCCCCCCC/C=C/CCCCCCCNC(=O)[C@@H]1CNC(c2ccccc2)=N1 | 4.92 | 4.61
12 | 4.99 | CCCCCCCCC/C=C/CCCCCCCNC(=O)[C@@H]1CSC(Cc2ccccc2)N1 (stereo partly specified) | 4.94 | 4.81
13 | < 4.52 | CCCCCCCCCCNC(=O)c1c[nH]c(-c2ccccc2)n1 | < 4.52 | –
14 | 4.88 | CCCCCCCCCCCCCCCCNC(=O)[C@@H]1CSC(C(C)c2ccccc2)N1 (stereo partly specified) | 4.91 | 4.25
15 | < 4.00 | CN(C)/N=N/c1[nH]cnc1C(N)=O [DACARBAZINE] | < 4.00 | –

Second part, the compound before the results:

Row | Compound | pIC50 (A-375) | pIC50 [1] | pIC50 [2]
16 | CCCCCCCCCCCCCCCCCCNC(=O)c1c[nH]c(-c2ccccc2)n1 | 4.68 | < 4.52 | 4.32
17 | CCCCCCCCCCCCCCCCNC(=O)[C@@H]1CNC(c2ccc(NC(C)=O)cc2)=N1 | 5.34 | 5.62 | 4.83
18 | CCCCCCCCCCCCCCCCNC(=O)[C@@H]1CNC(Cc2cc(OC)c(OC)c(OC)c2)=N1 | 5.41 | 5.40 | 4.80
19 | CCCCCCCCCCCCCCCCNC(=O)[C@@H]1CSC(Cc2ccc(NC(C)=O)cc2)N1 (stereo partly specified) | 3.72 | 3.77 | < 4.00
20 | CC(=O)Nc1ccc(CC2N[C@H](C(=O)Nc3ccc4c(c3)Cc3ccccc3-4)CS2)cc1 (stereo partly specified) | 5.21 | 5.40 | 4.82
21 | O=C(Nc1ccc2c(c1)Cc1ccccc1-2)[C@@H]1CSC(Cc2ccccc2)N1 (stereo partly specified) | 3.76 | 3.93 | < 4.00
22 | CCCCCCCCCCCCCCNC(=O)c1c[nH]c(-c2ccccc2)n1 | 4.73 | 4.42 | 4.37
23 | CCCCCCCCCCCCCCCCNC(=O)c1c[nH]c(-c2ccccc2)n1 | 4.78 | 4.40 | 4.55
24 | CCCCCCCCC/C=C/CCCCCCCNC(=O)[C@@H]1CSC(C(C)c2ccccc2)N1 (stereo partly specified) | 4.67 | 4.78 | 3.63
25 | CNC(=O)c1cc(Oc2ccc(NC(=O)Nc3ccc(Cl)c(C(F)(F)F)c3)cc2)ccn1 [SORAFENIB] | 5.27 | 5.31 | 4.82
